This note sets out measurements from ChEMBL document CHEMBL3046667, “Synthesis and herbicidal activity evaluation of novel β-carboline derivatives” (Molecules, 2012).

Structures are written as SMILES.

The first experiment concerns Echinochloa crus-galli. Briefly: Herbicidal activity against Echinochloa crus-galli (barnyard grass) assessed as growth inhibition at 10 ug/ml. In kind it is functional. As to conditions: read-out: GI. The essentials:
(§1)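 Compounds formulated as 10 g/L emulsified concentrates (DMSO solvent, Tween-80 emulsifier), diluted in water and applied to pot-grown plants in a greenhouse (23 ± 1 °C, 60 ± 5% RH, 8 h/day photoperiod). Distilled water and 2,4-D serve as references. Shoot height, root length and fresh weight are measured per cup. Percent inhibition is taken relative to water; mean of three repeats.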
Take `O=C(N/N=C\Nc1ccc(C(F)(F)F)cc1)c1cc2c(cn1)[nH]c1ccccc12`: the inhibition of growth at 10 µg/mL is 0%.
In the case of `COc1cc(/C=N\NC(=O)c2cc3c(cn2)[nH]c2ccccc23)ccc1O`, the inhibition of growth at 10 µg/mL turned out to be 13.3%.
On the same count and under the same terms, under `COc1ccc2c(c1)[nH]c1c(C)nccc12` [HARMINE] stands 10.8%; under `COc1ccc(/C=N\NC(=O)C2Cc3c([nH]c4ccccc34)CN2)cc1` (stereo not drawn), 0%; under `O=C(NN=C(c1ccccc1)c1ccccc1)c1cc2c(cn1)[nH]c1ccccc12`, 0%.
On the same count and under the same terms, the value for `O=C(N/N=C\c1ccccc1)c1cc2c([nH]c3ccccc32)c(-c2ccccc2)n1` was 30.4%; that for `O=C(N/N=C\c1ccccc1)c1cc2c(cn1)[nH]c1ccccc12` was 11.8%; that for `Cc1nc(C(=O)N/N=C\c2ccccc2)cc2c1[nH]c1ccccc12` was 21.9%.
The same measure, in the same setting: under `O=C(N/N=C\c1ccccc1O)c1cc2c(cn1)[nH]c1ccccc12` stands 18.1%; under `COc1cc(/C=N\NC(=O)C2Cc3c([nH]c4ccccc34)CN2)cc(OC)c1OC` (stereo not drawn), 2.51%.
`O=C(N/N=C\c1ccc(C(F)(F)F)cc1)c1cc2c([nH]c3ccccc32)c(-c2ccc(C(F)(F)F)cc2)n1`: the inhibition of growth at 10 µg/mL came to 9.76%.
The same measure, in the same setting: under `O=C(O)COc1ccc(Cl)cc1Cl` [2,4-DICHLOROPHENOXYACETIC ACID] stands 100%; under `O=C(N/N=C\Nc1ccc(C(F)(F)F)cc1)C1Cc2c([nH]c3ccccc23)CN1` (stereo not drawn), 0%.

The next experiment has as its system Echinochloa crus-galli. Description: Herbicidal activity against Echinochloa crus-galli (barnyard grass) assessed as growth inhibition at 100 ug/ml. Type of experiment: functional. The conditions noted are these: read-out: GI. The essentials:
as §1
On to `O=C(N/N=C\Nc1ccc(C(F)(F)F)cc1)c1cc2c(cn1)[nH]c1ccccc12`, for which the inhibition of growth at 100 µg/mL turned out to be 0%.
On the same count and under the same terms, the value for `COc1cc(/C=N\NC(=O)c2cc3c(cn2)[nH]c2ccccc23)ccc1O` was 33%; that for `COc1ccc2c(c1)[nH]c1c(C)nccc12` [HARMINE] was 32.5%.
For `COc1ccc(/C=N\NC(=O)C2Cc3c([nH]c4ccccc34)CN2)cc1` (stereo not drawn), the inhibition of growth at 100 µg/mL came to 8.62%.
The same measure, in the same setting: the value for `O=C(NN=C(c1ccccc1)c1ccccc1)c1cc2c(cn1)[nH]c1ccccc12` was 0%.
Still for that read-out and setting: the value for `O=C(N/N=C\c1ccccc1)c1cc2c([nH]c3ccccc32)c(-c2ccccc2)n1` was 73.9%; that for `O=C(N/N=C\c1ccccc1)c1cc2c(cn1)[nH]c1ccccc12` was 35.9%.
Same read-out and setting: under `Cc1nc(C(=O)N/N=C\c2ccccc2)cc2c1[nH]c1ccccc12` stands 51.5%.
`O=C(N/N=C\c1ccccc1O)c1cc2c(cn1)[nH]c1ccccc12`: the inhibition of growth at 100 µg/mL came to 47.6%.
On the same count and under the same terms, under `COc1cc(/C=N\NC(=O)C2Cc3c([nH]c4ccccc34)CN2)cc(OC)c1OC` (stereo not drawn) stands 23.8%.
Still for that read-out and setting: under `O=C(N/N=C\c1ccc(C(F)(F)F)cc1)c1cc2c([nH]c3ccccc32)c(-c2ccc(C(F)(F)F)cc2)n1` stands 35.7%; under `O=C(O)COc1ccc(Cl)cc1Cl` [2,4-DICHLOROPHENOXYACETIC ACID], 100%; under `O=C(N/N=C\Nc1ccc(C(F)(F)F)cc1)C1Cc2c([nH]c3ccccc23)CN1` (stereo not drawn), 0%.

A further experiment concerns Brassica rapa subsp. oleifera. Description: Herbicidal activity against Brassica rapa subsp. oleifera. Type of experiment: functional, organism-based.
Conditions: not given
The method, boiled down: as §1
`O=C(N/N=C\c1ccccc1)c1cc2c([nH]c3ccccc32)c(-c2ccccc2)n1` registered an EC50 of 4.83 µM.

In another experiment the test system is Brassica rapa subsp. oleifera. Description: Herbicidal activity against Brassica rapa subsp. oleifera assessed as growth inhibition at 10 ug/ml. Type of experiment: functional. As to conditions: read-out: GI. The essentials: as §1
For the compound `O=C(N/N=C\Nc1ccc(C(F)(F)F)cc1)c1cc2c(cn1)[nH]c1ccccc12`, the inhibition of growth at 10 µg/mL amounted to 7.52%.
Same read-out and setting: under `COc1cc(/C=N\NC(=O)c2cc3c(cn2)[nH]c2ccccc23)ccc1O` stands 27.4%; under `COc1ccc2c(c1)[nH]c1c(C)nccc12` [HARMINE], 20.2%.
Still for that read-out and setting: under `COc1ccc(/C=N\NC(=O)C2Cc3c([nH]c4ccccc34)CN2)cc1` (stereo not drawn) stands 8.69%; under `O=C(NN=C(c1ccccc1)c1ccccc1)c1cc2c(cn1)[nH]c1ccccc12`, 0%.
The same measure, in the same setting: under `O=C(N/N=C\c1ccccc1)c1cc2c([nH]c3ccccc32)c(-c2ccccc2)n1` stands 62.1%; under `O=C(N/N=C\c1ccccc1)c1cc2c(cn1)[nH]c1ccccc12`, 18.1%.
`Cc1nc(C(=O)N/N=C\c2ccccc2)cc2c1[nH]c1ccccc12`: the inhibition of growth at 10 µg/mL came to 37.2%.
On the same count and under the same terms, under `O=C(N/N=C\c1ccccc1O)c1cc2c(cn1)[nH]c1ccccc12` stands 19.4%.
As to `COc1cc(/C=N\NC(=O)C2Cc3c([nH]c4ccccc34)CN2)cc(OC)c1OC` (stereo not drawn), the inhibition of growth at 10 µg/mL was 5.28%.
For `O=C(N/N=C\c1ccc(C(F)(F)F)cc1)c1cc2c([nH]c3ccccc32)c(-c2ccc(C(F)(F)F)cc2)n1`, the inhibition of growth at 10 µg/mL amounted to 35.4%.
Same read-out and setting: the value for `O=C(N/N=C\Nc1ccc(C(F)(F)F)cc1)C1Cc2c([nH]c3ccccc23)CN1` (stereo not drawn) was 0%.

Another experiment deals with Echinochloa crus-galli. Briefly: Herbicidal activity against Echinochloa crus-galli (barnyard grass). In kind it is functional, organism-based.
Conditions: not given
The method, boiled down:
as §1
For the compound `O=C(N/N=C\c1ccccc1)c1cc2c([nH]c3ccccc32)c(-c2ccccc2)n1`, the EC50 stood at 4.83 µM.

For another experiment, the system named is Brassica rapa subsp. oleifera. Briefly: Herbicidal activity against Brassica rapa subsp. oleifera assessed as growth inhibition at 100 ug/ml. As to conditions: read-out: GI. Type of experiment: functional. The essentials: as §1
For `O=C(N/N=C\Nc1ccc(C(F)(F)F)cc1)c1cc2c(cn1)[nH]c1ccccc12`, the inhibition of growth at 100 µg/mL came to 23.7%.
The same measure, in the same setting: the value for `COc1cc(/C=N\NC(=O)c2cc3c(cn2)[nH]c2ccccc23)ccc1O` was 63.2%.
Same read-out and setting: under `COc1ccc2c(c1)[nH]c1c(C)nccc12` [HARMINE] stands 53.7%.
The same measure, in the same setting: under `COc1ccc(/C=N\NC(=O)C2Cc3c([nH]c4ccccc34)CN2)cc1` (stereo not drawn) stands 37.1%; under `O=C(NN=C(c1ccccc1)c1ccccc1)c1cc2c(cn1)[nH]c1ccccc12`, 10.5%.
Take `O=C(N/N=C\c1ccccc1)c1cc2c([nH]c3ccccc32)c(-c2ccccc2)n1`: the inhibition of growth at 100 µg/mL was found to be 100%.
For `O=C(N/N=C\c1ccccc1)c1cc2c(cn1)[nH]c1ccccc12`, the inhibition of growth at 100 µg/mL was found to be 55.6%.
Still for that read-out and setting: the value for `Cc1nc(C(=O)N/N=C\c2ccccc2)cc2c1[nH]c1ccccc12` was 87%; that for `O=C(N/N=C\c1ccccc1O)c1cc2c(cn1)[nH]c1ccccc12` was 50.1%; that for `COc1cc(/C=N\NC(=O)C2Cc3c([nH]c4ccccc34)CN2)cc(OC)c1OC` (stereo not drawn) was 33.5%.
With `O=C(N/N=C\c1ccc(C(F)(F)F)cc1)c1cc2c([nH]c3ccccc32)c(-c2ccc(C(F)(F)F)cc2)n1`, the inhibition of growth at 100 µg/mL worked out at 76.5%.
Turning to `O=C(O)COc1ccc(Cl)cc1Cl` [2,4-DICHLOROPHENOXYACETIC ACID], the inhibition of growth at 100 µg/mL was determined as 100%.
On the same count and under the same terms, the value for `O=C(N/N=C\Nc1ccc(C(F)(F)F)cc1)C1Cc2c([nH]c3ccccc23)CN1` (stereo not drawn) was 16.4%.
